From ChEMBL document CHEMBL1123521, “Isozyme-specific enzyme inhibitors. 10. Adenosine 5'-triphosphate derivatives as substrates or inhibitors of methionine adenosyltransferases of rat normal and hepatoma tissues” (J Med Chem, 1986)

Columns and labels:
[1] = target: T1, S-adenosylmethionine synthetase (MAT 1 and MAT 2) (Rattus norvegicus) (UniProt P13444+P18298); assay: Relative inhibitory potency T/II in rat methionine adenosyltransferase
[2] = target: S-adenosylmethionine synthase isoform type-2 (Rattus norvegicus) (UniProt P18298); assay: Inhibitory potency against rat Methionine adenosyltransferase II
In short: (§1)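 MAT-II from rat kidney extract, taken through DEAE chromatography and diluted 10-fold daily. Duplicate 30-min incubations at 37 °C in 150 mM KCl–15 mM MgCl2–5 mM DTT–50 mM Tris-HCl pH 8.2 with 60 μM [14C]methionine. Mg-complexed inhibitor used at two levels (1-5 × Ki) against six to eight Mg-ATP levels (0.5-4.0 × KM). Product counted on phosphocellulose disks.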

[3] = target: T1, S-adenosylmethionine synthetase (MAT 1 and MAT 2) (Rattus norvegicus); assay: Inhibitory potency against rat Methionine adenosyltransferase was reported; type: protein assay
In short: (§2)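 MAT-T partly purified from rat Novikoff hepatoma cells grown intraperitoneally in rats: cytosol extract, DEAE-cellulose, stored at -20 °C, diluted 10-fold for use. Assay run in duplicate, 37 °C for 30 min, in 150 mM KCl–15 mM MgCl2–5 mM DTT–50 mM Tris-HCl pH 8.2 with 60 μM [14C]methionine. Inhibitors given as 1:1 Mg complexes at two levels of 1-5 × Ki, with six to eight Mg-ATP levels (0.5-4.0 × KM).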

[4] = target: S-adenosylmethionine synthase isoform type-1 (Rattus norvegicus) (UniProt P13444); assay: Half maximal velocity relative to Methionine adenosyltransferase
In short: (§3)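 ATP analogues run as Mg complexes and checked for substrate activity at 1 mM with more enzyme (10 µL stock). Apparent KM from linear double-reciprocal plots. MAT-I: rat liver, 50 mM HEPES pH 7.5, 150 mM KCl, 7.5 mM MgSO4, 2 mM DTT, 380 µM [14C]methionine. MAT-II (rat kidney) and MAT-T (Novikoff hepatoma DEAE fraction): 50 mM Tris-HCl pH 8.2, 150 mM KCl, 15 mM MgCl2, 5 mM DTT, 60 µM [14C]methionine. 37 °C, 30 min, duplicates.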

[5] = target: T1, S-adenosylmethionine synthetase (MAT 1 and MAT 2) (Rattus norvegicus); assay: Half maximal velocity relative to methionine adenosyltransferase; type: protein assay; in short: as §3
[6] = target: S-adenosylmethionine synthase isoform type-2 (Rattus norvegicus) (UniProt P18298); assay: Half maximal velocity relative to rat Methionine adenosyltransferase II
In short: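 DEAE-purified rat kidney MAT-II in 50 mM Tris-HCl pH 8.2, 150 mM KCl, 15 mM MgCl2, 5 mM DTT, with 60 µM [14C]methionine. Analogue checked for substrate activity at 1 mM using more enzyme. Incubated 37 °C for 30 min in duplicate. Acid-quenched product bound to phosphocellulose disks and counted; blanks lacked ATP. KM taken from linear double-reciprocal plots.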

[7] = target: T1, S-adenosylmethionine synthetase (MAT 1 and MAT 2) (Rattus norvegicus); assay: (§4) Inhibitory potency against rat methionine adenosyltransferase was reported; type: protein assay; in short: as §2
[8] = test system: CSc1nc2c(N)ncnc2n1[C@@H]1O[C@H](COP(=O)(O)OP(=O)(O)OP(=O)(O)O)[C@@H](O)[C@H]1O; assay: (§5) […] rat Methionine adenosyltransferase was reported; type: protein assay; in short: as §2
[9] = test system: CNc1nc2c(N)ncnc2n1C1O[C@H](COP(=O)(O)OP(=O)(O)OP(=O)(O)O)[C@@H](O)[C@H]1O; assay: as §5; type: protein assay; in short: as §2
[10] = test system: Nc1ncnc2c1ncn2[C@@H]1O[C@H](COP(=O)(O)OP(=O)(O)OP(=O)(O)O)[C@@H](O)[C@H]1O; assay: Inhibition of methionine adenosyltransferase in Novikoff Hepatoma(MAT-T), activity expressed as conc of Mg-ATP for half maximal velocity; type: protein assay
In short: (§6)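 Kinetics at 37 °C for 30 min, in duplicate, in 50 mM Tris-HCl pH 8.2, 150 mM KCl, 15 mM MgCl2, 5 mM DTT. Enzyme was MAT-T from ascites-passaged Novikoff hepatoma cells or MAT-II from rat kidney, both DEAE-cellulose fractions, with 60 µM [14C]methionine. Inhibitors given as 1:1 Mg complexes at two levels against six to eight Mg-ATP levels (0.5–4.0 × KM). Product counted on phosphocellulose disks.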

[11] = target: T1, S-adenosylmethionine synthetase (MAT 1 and MAT 2) (Rattus norvegicus); assay: Relative maximum velocity against rat Methionine adenosyltransferase was reported; type: protein assay
In short: (§7)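 Analogues at 1 mM tested as substrates of MAT-II (rat kidney) or MAT-T (Novikoff hepatoma), using 10 μL of enzyme stock per assay. Run at 37 °C for 30 min in Tris-HCl pH 8.2 with 150 mM KCl and 15 mM MgCl2, plus 60 μM [14C]methionine. Radiolabelled product bound to phosphocellulose disks and counted. Kinetic constants came from double-reciprocal plots.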

[12] = target: S-adenosylmethionine synthase isoform type-2 (Rattus norvegicus) (UniProt P18298); assay: Relative maximum velocity against rat kidney Methionine adenosyltransferase II; in short: as §7
[13] = target: S-adenosylmethionine synthase isoform type-1 (Rattus norvegicus) (UniProt P13444); assay: Inhibitory potency against rat Methionine adenosyltransferase I
In short: (§8)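 Rat liver MAT-I, prepared free of MAT-II and MAT-III and diluted 5-fold. Duplicate assays at 37 °C, 30 min, in 150 mM KCl–7.5 mM MgSO4–2 mM DTT–50 mM HEPES pH 7.5 with 380 μM [14C]methionine. Two inhibitor levels (1:1 Mg complexes, 1-5 × Ki) run against six to eight Mg-ATP levels spanning 0.5-4.0 × KM. Ki taken from kinetic plots.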

[14] = test system: Nc1ncnc2c1ncn2[C@@H]1O[C@H](COP(=O)(O)OP(=O)(O)OP(=O)(O)O)[C@@H](O)[C@H]1O; assay: Inhibitory constant against rat kidney Methionine adenosyltransferase II, activity expressed as conc of Mg-ATP for half maximal velocity; in short: as §6
[15] = test system: Nc1ncnc2c1ncn2[C@H]1C[C@H](O)[C@@H](COP(=O)(O)OP(=O)(O)OP(=O)(O)O)O1; assay: (§9) Inhibitory constant against rat kidney Methionine adenosyltransferase II; in short: as §1
[16] = test system: CSc1nc2c(N)ncnc2n1[C@@H]1O[C@H](COP(=O)(O)OP(=O)(O)OP(=O)(O)O)[C@@H](O)[C@H]1O; assay: as §9; in short: as §1
[17] = test system: Nc1ncnc2c1ncn2C1O[C@H](COP(=O)(O)OP(=O)(O)OP(N)(=O)O)[C@@H](O)[C@H]1O; assay: as §9; in short: as §1
[18] = test system: CNc1nc2c(N)ncnc2n1C1O[C@H](COP(=O)(O)OP(=O)(O)OP(=O)(O)O)[C@@H](O)[C@H]1O; assay: as §9; in short: as §1
[19] = target: S-adenosylmethionine synthase isoform type-2 (Rattus norvegicus) (UniProt P18298); assay: Relative maximum velocity against rat Methionine adenosyltransferase II; in short: as §7
[20] = target: S-adenosylmethionine synthase isoform type-1 (Rattus norvegicus) (UniProt P13444); assay: Relative maximum velocity against liver (MAT-I) in rat methionine adenosyltransferase was reported
In short: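 Substrate activity measured with rat liver MAT-I at 37 °C for 30 min, pH 7.5 HEPES buffer, with 380 μM [14C]methionine. ATP analogue at 1 mM, with a higher enzyme amount (10 μL stock). [14C]S-adenosylmethionine captured on phosphocellulose paper and counted by scintillation. Blanks lacked ATP. Constants taken from linear double-reciprocal plots.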

[21] = test system: Nc1ncnc2c1ncn2[C@H]1C[C@H](O)[C@@H](COP(=O)(O)OP(=O)(O)OP(=O)(O)O)O1; assay: Inhibitory constant against rat liver Methionine adenosyltransferase I; in short: as §8
[22] = test system: Nc1ncnc2c1ncn2[C@@H]1O[C@H](COP(=O)(O)OP(=O)(O)OP(=O)(O)O)[C@@H](O)[C@H]1O; assay: […] rat liver Methionine adenosyltransferase I, activity expressed as conc of Mg-ATP for half maximal velocity
In short: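 Rat liver MAT-I, free of MAT-II and MAT-III, was assayed in 50 mM HEPES pH 7.5, 150 mM KCl, 7.5 mM MgSO4, 2 mM DTT, with 380 µM [14C]methionine, at 37 °C for 30 min in duplicate. Mg-complexed inhibitor was used at two levels against six to eight Mg-ATP levels (0.5–4.0 × KM). Labelled product was captured on phosphocellulose and scintillation-counted; blanks lacked ATP.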

[23] = target: S-adenosylmethionine synthase isoform type-2 (Rattus norvegicus) (UniProt P18298); assay: as §4; in short: as §2

S-adenosylmethionine synthase isoform type-1 (Rattus norvegicus), sequence (P13444 whole entry, canonical isoform): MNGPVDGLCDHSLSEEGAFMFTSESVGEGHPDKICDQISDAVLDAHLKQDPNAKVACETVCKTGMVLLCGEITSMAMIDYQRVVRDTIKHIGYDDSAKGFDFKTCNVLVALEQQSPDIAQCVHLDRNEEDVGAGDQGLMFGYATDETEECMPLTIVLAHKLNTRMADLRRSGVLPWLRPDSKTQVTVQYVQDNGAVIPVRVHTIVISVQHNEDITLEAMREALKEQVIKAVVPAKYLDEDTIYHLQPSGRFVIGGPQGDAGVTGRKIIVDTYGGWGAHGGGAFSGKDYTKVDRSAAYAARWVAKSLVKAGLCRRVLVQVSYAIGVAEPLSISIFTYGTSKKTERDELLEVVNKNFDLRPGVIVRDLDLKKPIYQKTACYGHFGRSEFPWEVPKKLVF
S-adenosylmethionine synthetase (MAT 1 and MAT 2) (Rattus norvegicus) (from UniProt P13444+P18298), sequence (P18298 whole entry, looked up): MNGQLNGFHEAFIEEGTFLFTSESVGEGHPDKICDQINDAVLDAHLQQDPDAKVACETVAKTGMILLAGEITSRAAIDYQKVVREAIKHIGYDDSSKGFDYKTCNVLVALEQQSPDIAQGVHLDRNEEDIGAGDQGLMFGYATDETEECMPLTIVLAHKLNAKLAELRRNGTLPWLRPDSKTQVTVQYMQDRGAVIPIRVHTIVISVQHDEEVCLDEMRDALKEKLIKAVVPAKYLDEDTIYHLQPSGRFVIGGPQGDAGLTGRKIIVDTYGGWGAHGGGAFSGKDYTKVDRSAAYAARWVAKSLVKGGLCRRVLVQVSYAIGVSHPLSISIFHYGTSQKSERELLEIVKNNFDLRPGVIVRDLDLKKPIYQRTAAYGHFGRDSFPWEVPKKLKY
S-adenosylmethionine synthetase (MAT 1 and MAT 2) (Rattus norvegicus) (from UniProt P13444+P18298), sequence (P13444 whole entry, looked up): as the sequence (P13444 whole entry, canonical isoform) above
S-adenosylmethionine synthase isoform type-2 (Rattus norvegicus), sequence (P18298 whole entry, canonical isoform): as the sequence (P18298 whole entry, looked up) above
S-adenosylmethionine synthase isoform type-2 (Rattus norvegicus), P18298, sequence (P18298 whole entry, canonical isoform): as the sequence (P18298 whole entry, looked up) above
S-adenosylmethionine synthase isoform type-1 (Rattus norvegicus), P13444, sequence (P13444 whole entry, canonical isoform): as the sequence (P13444 whole entry, canonical isoform) above

## CSc1nc(N)c2ncn([C@@H]3O[C@H](COP(=O)(O)OP(=O)(O)OP(=O)(O)O)[C@@H](O)[C@H]3O)c2n1
[1]
  Inhibition potency T/II: 5.5
[2]
  Inhibition potency: 0.23
[3]
  Inhibition potency: 1.27

## Nc1ncnc2c1ncn2[C@@H]1O[C@H](COP(=O)(O)OP(=O)(O)OP(=O)(O)O)[C@@H](O)[C@H]1O
[4]
  Relative Vmax: 100
[5]
  Relative Vmax: 100
[6]
  Relative Vmax: 100

## CCCC(OP(=O)(O)OP(=O)(O)OP(=O)(O)O)[C@H]1O[C@@H](n2cnc3c(N)ncnc32)[C@H](O)[C@@H]1O (some centres undefined)
[1]
  Inhibition potency T/II: 1.3
[7]
  Inhibition potency: 3.78
[2]
  Inhibition potency: 2.92

## S-adenosylmethionine synthetase (MAT 1 and MAT 2) (Rattus norvegicus) (from UniProt P13444+P18298)
[8]
  Km: 200 µM
[9]
  Km: 230 µM
[10]
  Km: 140 µM

## CSc1nc2c(N)ncnc2n1[C@@H]1O[C@H](COP(=O)(O)OP(=O)(O)OP(=O)(O)O)[C@@H](O)[C@H]1O
[1]
  Inhibition potency T/II: 0.5
[11]
  Relative Vmax: 7.3
[12]
  Relative Vmax: 3.1
[2]
  Inhibition potency: 1.4
[3]
  Inhibition potency: 0.7

## Nc1ncnc2c1ncn2C1O[C@H](COP(=O)(O)OP(=O)(O)OP(N)(=O)O)[C@@H](O)[C@H]1O (some centres undefined)
[12]
  Relative Vmax: 97
[2]
  Inhibition potency: 0.042

## Nc1ncnc2c1ncn2[C@@H]1O[C@H](COP(=O)(O)OP(=O)(O)NP(=O)(O)O)[C@@H](O)[C@H]1O
[1]
  Inhibition potency T/II: 1.4
[2]
  Inhibition potency: 25.5
[3]
  Inhibition potency: 35

## CC(OP(=O)(O)OP(=O)(O)OP(=O)(O)O)[C@H]1O[C@@H](n2cnc3c(N)ncnc32)[C@H](O)[C@@H]1O (some centres undefined)
[1]
  Inhibition potency T/II: 2.4
[7]
  Inhibition potency: 1.75
[2]
  Inhibition potency: 0.74
[13]
  Inhibition potency: 15.6

## S-adenosylmethionine synthase isoform type-2 (Rattus norvegicus), P18298
[14]
  Km: 140 µM
[15]
  Km: 4000 µM
[16]
  Km: 100 µM
[17]
  Km: 3300 µM
[18]
  Km: 160 µM

## CO[C@H]1[C@@H](O)[C@H](n2cnc3c(N)ncnc32)O[C@@H]1COP(=O)(O)OP(=O)(O)OP(=O)(O)O
[1]
  Inhibition potency T/II: 0.95
[7]
  Inhibition potency: 0.78
[2]
  Inhibition potency: 0.82

## CO[C@@H]1[C@H](O)[C@@H](COP(=O)(O)OP(=O)(O)OP(=O)(O)O)O[C@H]1n1cnc2c(N)ncnc21
[1]
  Inhibition potency T/II: 0.82
[7]
  Inhibition potency: 0.82
[2]
  Inhibition potency: 1

## Nc1ncnc2c1ncn2[C@H]1C[C@H](O)[C@@H](COP(=O)(O)OP(=O)(O)OP(=O)(O)O)O1
[19]
  Relative Vmax: 6.5
[2]
  Inhibition potency: 0.035
[13]
  Inhibition potency: 0.091
[20]
  Relative Vmax: 26

## Nc1ncnc2c1ncn2[C@@H]1O[C@H](COP(=O)(O)CP(=O)(O)OP(=O)(O)O)[C@@H](O)[C@H]1O
[1]
  Inhibition potency T/II: 0.89
[2]
  Inhibition potency: 0.46
[3]
  Inhibition potency: 0.41

## CCCCNc1ncnc2c1ncn2C1O[C@H](COP(=O)(O)OP(=O)(O)OP(=O)(O)O)[C@@H](O)[C@H]1O (some centres undefined)
[1]
  Inhibition potency T/II: 2.5
[2]
  Inhibition potency: 0.26

## Nc1ncnc2c1nc(SCCC(N)C(=O)O)n2C1O[C@H](COP(=O)(O)OP(=O)(O)OP(=O)(O)O)[C@@H](O)[C@H]1O (some centres undefined)
[2]
  Inhibition potency: 0.27

## S-adenosylmethionine synthase isoform type-1 (Rattus norvegicus), P13444
[21]
  Km: 1540 µM
[22]
  Km: 140 µM

## CNc1nc2c(N)ncnc2n1C1O[C@H](COP(=O)(O)OP(=O)(O)OP(=O)(O)O)[C@@H](O)[C@H]1O (some centres undefined)
[23]
  Inhibition potency: 0.61
[1]
  Inhibition potency T/II: 0.69
[11]
  Relative Vmax: 19
[12]
  Relative Vmax: 37
[2]
  Inhibition potency: 0.88
